The results in this text go back to the RNAGym collection of RNA variant scans (doi:10.1126/science.aae0568).

B1: tRNA (parent)
chain: GUUCCGUUGGCGUAAUGGUAACGCGUCUCCCUCCUAAGGAGAAGACUGCGGGUUCGAGUCCCGUACGGAACG

This sample holds only a part of the variants without activity.

In the series the parent is B1. As to the kind of experiment: yeast fitness relative to wild type (ratio to wild type); higher = fitter; tRNA-Arg(CCU), competitive growth, 37 C, YPD. An outline of the steps: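 Changes in genotype frequencies gave Darwinian fitness relative to wild type. Frequencies were read by 100-nucleotide paired-end sequencing of gene amplicons before and after pooled Saccharomyces cerevisiae strains, carrying tRNA-Arg(CCU) gene variants at the native locus, were competed in YPD at 37°C for 24 hours in six replicates. A genotype was kept only with ≥ 100 starting reads, and estimates < 0.5 were set to 0.5.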
Consider U7C C27G, for which the yeast fitness was 0.696.

With C31U C34G G67A, the yeast fitness was 0.539.

On to G18C U19G A20G C33A U35C C66A, for which the yeast fitness was at most 0.5.

For C5A A45C, the yeast fitness was 0.81.

In the case of C31U U47A G51U, the yeast fitness was at most 0.5.

In the case of C4A U7A A14G G17C G56A C62U, the yeast fitness was at most 0.5.

U7A G10C C22U C27G: the yeast fitness turned out to be 0.577.

Turning to C24A G68U, the yeast fitness turned out to be 0.654.

Turning to U16A C34G U47A G52C, the yeast fitness was at most 0.5.

On to A43G G48C C55G, for which the yeast fitness turned out to be 0.597.

Take U19A A40G: the yeast fitness turned out to be 0.75.

Regarding C11U C33G A65C, the yeast fitness is 0.694.

Regarding G10A A20U A42G C60U U64A C66A G68A A69G, the yeast fitness was at most 0.5.

As to C5U A45G C61G C66U A69U, the yeast fitness is at most 0.5.

Regarding C5U G12A, the yeast fitness amounted to 0.959.

On to C4U G6C C30G, for which the yeast fitness was at most 0.5.

Take U3A G12C A21C A36C: the yeast fitness was at most 0.5.

Consider U16C A21C G41C A43C, for which the yeast fitness was at most 0.5.

For the variant A15C C24G A69U, the yeast fitness was 0.533.

On to C5A U28C, for which the yeast fitness turned out to be 0.784.

G6C C31U A43G A69U: the yeast fitness was at most 0.5.

For the variant U7A C11G A36U C49U, the yeast fitness is at most 0.5.

For C11A A21G C62G, the yeast fitness is 0.655.

On to A20C C22U A43U, for which the yeast fitness was 0.584.

C4U C49A A57C A69U: the yeast fitness is at most 0.5.

Take C30G U32G C46G C66U: the yeast fitness is at most 0.5.

In the case of A14G U19C G38C G44C C46A, the yeast fitness stood at 0.704.

Regarding U3A G44A C55U, the yeast fitness is at most 0.5.

Consider A57U U59C, for which the yeast fitness worked out at 0.569.

Take G9A A20U C34G A42U G68C: the yeast fitness was at most 0.5.

In the case of U26G A70U, the yeast fitness was 0.896.

Take C24G U28G C33U A42U G50A: the yeast fitness was at most 0.5.

Consider G6C U13A, for which the yeast fitness turned out to be 0.718.

For U3C A14G C24A G44A A65C, the yeast fitness is at most 0.5.

On to C11U C27G A43C, for which the yeast fitness turned out to be 0.577.

Turning to U28A G51A A57U, the yeast fitness came out at 0.598.

For the variant C33G C61A C62U, the yeast fitness is at most 0.5.

Turning to C4U A15C C30G A69C A70G, the yeast fitness was at most 0.5.

For the variant C30U G38C A57G, the yeast fitness was at most 0.5.

Take G6A U8G A45U G48C: the yeast fitness was at most 0.5.

For the variant A36G U54A C60G, the yeast fitness is at most 0.5.

For G41A A43G, the yeast fitness turned out to be 0.81.

As to C5G U26A A36C C61G A69G, the yeast fitness was at most 0.5.

Turning to G23A C62U, the yeast fitness was determined as 0.781.

In the case of C34U G56A, the yeast fitness amounted to 0.798.

In the case of C5G A14C G23C C33U G38A G58C A70G, the yeast fitness was at most 0.5.

As for A14G A21U C62G, the yeast fitness is at most 0.5.

Regarding C5U C30A C33G A42C C60A C66A A69C, the yeast fitness was at most 0.5.

For the variant A14C U16C G44A U54C C61U A69C, the yeast fitness was at most 0.5.

Regarding U2G A42U, the yeast fitness turned out to be 0.804.

As for C11A A15G C33U A37G, the yeast fitness was at most 0.5.

Turning to C11G U16A C60A, the yeast fitness was at most 0.5.

For G10C A70G, the yeast fitness was determined as 0.644.

As to C33A A43C G50A A57U C60G, the yeast fitness is at most 0.5.

G38C U54A A65C: the yeast fitness worked out at 0.567.

C5G A40C C49U: the yeast fitness was at most 0.5.

C5U A40C A65U: the yeast fitness is 0.643.

Consider U7A U35C A42G C60U, for which the yeast fitness is 0.561.

For A36U A45G, the yeast fitness came to 0.606.

Consider C4U A20G U28C C31U G50C C55U C60G G63A C66U, for which the yeast fitness was found to be 0.508.

Take A14G C24U A43C A70U: the yeast fitness is at most 0.5.

Turning to C4U U8A C22U, the yeast fitness is at most 0.5.

C34G C61U: the yeast fitness stood at 0.602.

Regarding C4A G56C C60G C66U, the yeast fitness was 0.568.

Regarding G9A U53A, the yeast fitness was 0.701.

On to A20C U28C C30A G44C A45G C55A G63C, for which the yeast fitness was at most 0.5.

In the case of G17A G41A, the yeast fitness amounted to 0.665.

With C5A C24U C62U, the yeast fitness came to 0.624.

Consider U13A A40G A42G A57C C66U, for which the yeast fitness was 0.522.

Consider A15G U19C A37U C49U G51A U64A, for which the yeast fitness is at most 0.5.

In the case of G10A U19A, the yeast fitness is 0.729.

In the case of A14G A36G G48A, the yeast fitness turned out to be 0.555.

For the variant C24G G50C, the yeast fitness was 0.543.

On to C11G A15U C22U U32C A42G, for which the yeast fitness is at most 0.5.

As to C31A G38C A43C C46G, the yeast fitness was 0.672.

As to G6A C31G C61U, the yeast fitness is at most 0.5.

For the variant A45C A69U, the yeast fitness is 0.959.

For the variant A14C C30A A69U, the yeast fitness is at most 0.5.

With G12A G48C U54A, the yeast fitness turned out to be 0.59.

Regarding A57G G67U, the yeast fitness was found to be 0.869.

Take C11A G23C C49G: the yeast fitness was at most 0.5.

Regarding A45U C49A, the yeast fitness turned out to be 0.57.

As to G12A U13G U19C A21G G52A U59G, the yeast fitness is at most 0.5.

As for G9C C24G C29G C55U A70G, the yeast fitness is at most 0.5.

As for C30U G51C G58C, the yeast fitness is at most 0.5.

Consider G9C U28A C46U C60A A70C, for which the yeast fitness was at most 0.5.

Turning to A14C C27G C46G A65G C66U, the yeast fitness was at most 0.5.

As to C24U C60A G63A, the yeast fitness was at most 0.5.

Consider C5G A15U C49U A57U C61A, for which the yeast fitness came to 0.663.

In the case of U8C C22U A69C, the yeast fitness was 0.505.

A15G C31U G58A: the yeast fitness is 1.03.

C11A U13G C24G C34G G52A: the yeast fitness is at most 0.5.

With U13A U47A C60A A69C, the yeast fitness was 0.525.

With C31U C46A A70C, the yeast fitness came to 0.771.

Take C24G A40C A45U: the yeast fitness is at most 0.5.

On to U3G G18A, for which the yeast fitness is 0.694.

With C30G C46A C60A, the yeast fitness was at most 0.5.

As for U19C C46A C60G G67C, the yeast fitness was at most 0.5.

For the variant G6A C31A A37C, the yeast fitness is at most 0.5.

As for A36G U53A, the yeast fitness stood at 0.754.

Regarding U47A G67C, the yeast fitness is 0.88.

For C4U A15U U16A G23C G25A A57U A69U, the yeast fitness was at most 0.5.

C11G A40C C46U C60A: the yeast fitness is at most 0.5.

A14U C55A: the yeast fitness came to 0.575.

Regarding C5U U19A G51C G58A, the yeast fitness was at most 0.5.

As for A14C A42U G44C, the yeast fitness is at most 0.5.

For C4U A42G C66A, the yeast fitness was at most 0.5.

With U13G C22U G25A C31A, the yeast fitness was 0.601.

In the case of A15U A43C G67U, the yeast fitness is at most 0.5.

Turning to G9A C29U U47A A57G, the yeast fitness is at most 0.5.

C5U C11G G48C C66U: the yeast fitness is at most 0.5.

As to G10C A20G, the yeast fitness stood at 0.775.

In the case of C4A C61U, the yeast fitness stood at 0.911.

For the variant A20U C22U C24U, the yeast fitness is at most 0.5.

Regarding U16G G25C C46U G50A, the yeast fitness was found to be 0.581.

Take A37U G39C G48A U53G: the yeast fitness was at most 0.5.

Turning to C5U U19C C66U, the yeast fitness worked out at 0.82.

As to A37G A57G, the yeast fitness came out at 0.87.

C31G G51A: the yeast fitness stood at 0.749.

As for A15U C27G U28G G67C, the yeast fitness is at most 0.5.

Turning to C27A C31G A42C C61G, the yeast fitness is at most 0.5.

As to C24U G25C C31A C33G A65U, the yeast fitness worked out at 0.584.

Turning to U2A G41A C66U, the yeast fitness was at most 0.5.

With U7G C61A, the yeast fitness is 0.708.

For G9C U53C C60A, the yeast fitness was at most 0.5.

Consider G38U G63A, for which the yeast fitness was found to be 0.743.

For the variant U2C U16C C27G C55U U59G, the yeast fitness is at most 0.5.

On to G18C U19A A36U, for which the yeast fitness was at most 0.5.

Consider C27U A40G G44A C55U A69U, for which the yeast fitness is at most 0.5.

Turning to G12A C60A G67A, the yeast fitness is 0.68.

In the case of U2A U8A C34A A65U, the yeast fitness is at most 0.5.

With C4A A14U C31U A40U G41C A45C A69C, the yeast fitness was determined as 0.599.

Regarding A21C C27U, the yeast fitness came to 0.774.

With G9C G48C G58A A70U, the yeast fitness came out at 0.552.

For C5G U47A G58A, the yeast fitness is 0.567.

Turning to A15G U26G C55U A69U A70C, the yeast fitness is at most 0.5.

For the variant C46G C49A U54C G58C, the yeast fitness is at most 0.5.

With U35C A43C, the yeast fitness turned out to be 0.927.

For A42G G44C C49U A57C, the yeast fitness is at most 0.5.

For C24U C27G C61G, the yeast fitness was at most 0.5.

Turning to U19A A20G G56A, the yeast fitness came to 0.956.

On to U13C A15C C22U C34A C66A, for which the yeast fitness is at most 0.5.

For U3C G39A A57U C62G, the yeast fitness was at most 0.5.

For the variant C30G, the yeast fitness stood at 0.68.

Regarding G9C U28C A42U U59G, the yeast fitness is at most 0.5.

As to G9C C29G C31U C34G A42G, the yeast fitness stood at 0.535.

Take C33G C61G: the yeast fitness worked out at 0.815.

For G17A A21C C29G A70U, the yeast fitness was at most 0.5.

Consider U2C C29A C34G A43U G52A, for which the yeast fitness is 0.682.

For the variant C29U C62U A70C, the yeast fitness is 0.604.

As to C11G A14U C34A A69C, the yeast fitness was at most 0.5.

On to G18A G68C A69U, for which the yeast fitness is at most 0.5.

Regarding U16C A37C C55G C62U, the yeast fitness was at most 0.5.

As to G10C A36C C55G, the yeast fitness is at most 0.5.

Take C5A A21U C55A: the yeast fitness stood at 0.572.

For G9C C66G, the yeast fitness was found to be 0.547.

For C4U A15U A20C G23A G50C, the yeast fitness is at most 0.5.

Turning to C11G G39C C61U, the yeast fitness was at most 0.5.

On to C11A A20U G38A A45C, for which the yeast fitness is at most 0.5.

As to C24A G39A C60A C66U, the yeast fitness is at most 0.5.

For C5U A20C U53A, the yeast fitness stood at 0.544.

Consider A20G A21G C29G C46G G52A, for which the yeast fitness is at most 0.5.

Regarding U2G U16A, the yeast fitness was 1.15.

With U2C C4A C11U C29U G67A A70U, the yeast fitness is at most 0.5.

In the case of A14U G48C, the yeast fitness worked out at 0.714.

Consider U3C C11U G12C, for which the yeast fitness was at most 0.5.

Take G18A C34U C60U: the yeast fitness was at most 0.5.
